According to ChEMBL document CHEMBL1177636, “Optimization of isochromanone based urotensin II receptor agonists” (Bioorg Med Chem, 2010):
Active and inactive are the calls of the source. The rule behind the calls is not given here.

How the values were obtained:
Format in all cases: functional, cell-based
[1] = biological target: T1, Urotensin-2 receptor (Homo sapiens, UniProt Q9UKP6); assay: (§1) Agonist activity against human urotensin 2 receptor expressed in […] cells assessed as beta-galactosidase activity after 5 days by R-SAT assay
T1 sequence (Q9UKP6 whole entry): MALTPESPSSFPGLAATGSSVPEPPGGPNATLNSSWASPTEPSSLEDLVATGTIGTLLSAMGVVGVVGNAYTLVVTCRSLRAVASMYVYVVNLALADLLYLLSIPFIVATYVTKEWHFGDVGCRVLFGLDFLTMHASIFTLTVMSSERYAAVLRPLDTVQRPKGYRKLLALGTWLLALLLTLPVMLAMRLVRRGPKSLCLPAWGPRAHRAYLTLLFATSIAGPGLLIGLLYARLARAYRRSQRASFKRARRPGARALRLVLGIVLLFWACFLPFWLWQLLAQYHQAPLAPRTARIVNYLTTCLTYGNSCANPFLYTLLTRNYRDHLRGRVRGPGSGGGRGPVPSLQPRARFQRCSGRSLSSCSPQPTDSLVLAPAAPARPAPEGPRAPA
In short: (§2)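 R-SAT in NIH-3T3 cells grown to 80% confluence in DMEM with 10% bovine calf serum, then transfected for 18 h with human UII receptor plus a β-galactosidase marker. Cells were frozen and thawed into DMEM with 0.4% calf serum and 30% UltraCulture, then incubated with compound for 5 days in 5% CO₂. Reporter read at 420 nm. Eight doses in triplicate, 2–5 EC₅₀ determinations, reported as mean ± SD; efficacy normalized to UII = 100%.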

[2] = biological target: T2, Urotensin-2 receptor (Homo sapiens) (UniProt Q9UKP6); assay: Agonist activity against human urotensin 2 receptor expressed in […] cells assessed as beta-galactosidase activity after 5 days by R-SAT assay relative to Urotensin-2; in short: as §2
T2 sequence (whole entry): T1 sequence (Q9UKP6 whole entry)

[3] = biological target: T2, Urotensin-2 receptor (Homo sapiens); assay: as §1; in short: as §2
[4] = biological target: Somatostatin receptor type 1 (Homo sapiens) (UniProt P30872); assay: Agonist activity against human SST1 receptor expressed in […] cells assessed as beta-galactosidase activity at 3 uM after 5 days by R-SAT assay
Sequence of Somatostatin receptor type 1 (Homo sapiens) (P30872 whole entry): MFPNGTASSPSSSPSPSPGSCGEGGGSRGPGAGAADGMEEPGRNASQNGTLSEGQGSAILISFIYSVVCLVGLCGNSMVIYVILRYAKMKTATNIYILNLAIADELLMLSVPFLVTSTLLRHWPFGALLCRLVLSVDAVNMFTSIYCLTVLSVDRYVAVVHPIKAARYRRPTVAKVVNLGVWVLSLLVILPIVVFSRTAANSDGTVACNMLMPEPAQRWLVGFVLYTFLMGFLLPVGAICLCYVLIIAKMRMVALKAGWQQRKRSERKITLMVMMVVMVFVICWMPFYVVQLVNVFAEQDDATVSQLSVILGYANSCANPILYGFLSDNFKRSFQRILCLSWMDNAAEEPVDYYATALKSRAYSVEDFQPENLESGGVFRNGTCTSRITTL

[5] = biological target: Somatostatin receptor type 4 (Homo sapiens) (UniProt P31391); assay: Agonist activity against human SST4 receptor expressed in […] cells assessed as beta-galactosidase activity at 3 uM after 5 days by R-SAT assay
Sequence of Somatostatin receptor type 4 (Homo sapiens) (P31391 whole entry): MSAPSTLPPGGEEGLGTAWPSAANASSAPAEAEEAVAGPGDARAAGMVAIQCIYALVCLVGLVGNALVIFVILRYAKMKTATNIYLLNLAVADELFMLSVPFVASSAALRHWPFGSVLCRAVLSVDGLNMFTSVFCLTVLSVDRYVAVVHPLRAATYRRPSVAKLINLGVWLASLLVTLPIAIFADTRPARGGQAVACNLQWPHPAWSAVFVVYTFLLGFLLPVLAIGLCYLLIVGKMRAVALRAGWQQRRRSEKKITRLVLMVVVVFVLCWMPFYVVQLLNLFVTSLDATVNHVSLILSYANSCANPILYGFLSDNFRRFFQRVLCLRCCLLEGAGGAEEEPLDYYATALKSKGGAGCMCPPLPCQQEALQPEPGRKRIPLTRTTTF

Cc1cc2c(cc1C)CC(CCN(C)C)(c1ccc3ccccc3c1)OC2 (stereo unspecified)
EC50 [1]: 263 nM | Efficacy [2]: 49%

COc1cccc(C2(CCN(C)C)Cc3cc(C)c(C)cc3C(=O)O2)c1 (stereo unspecified)
EC50 [1]: 2880 nM | Efficacy [2]: 149%

CN(C)CCC1(c2ccc(-c3ccccc3)cc2)Cc2ccccc2C(=O)O1 (stereo unspecified)
pEC50 [3]: inactive | Efficacy [2]: inactive

COc1cccc2c1CC(CCN(C)C)(c1ccc(Cl)cc1)N(C)C2=O (stereo unspecified)
EC50 [1]: 1170 nM | Efficacy [2]: 151%

Cc1cc2c(cc1C)C(=O)OC(CCN(C)C)(c1ccc3ccccc3c1)C2 (stereo unspecified)
EC50 [1]: 148 nM | Efficacy [2]: 126%

CN(C)CCC1(c2cccc(Br)c2)Cc2ccccc2C(=O)O1 (stereo unspecified)
EC50 [1]: 2950 nM | Efficacy [2]: 68%

Cc1cc2c(cc1C)CC(CCN(C)C)(c1ccc(Cl)cc1)OC2 (stereo unspecified)
EC50 [1]: 692 nM | Efficacy [2]: 47%

COc1ccc2c(c1)CC(CCN(C)C)(c1ccc(Cl)cc1)OC2=O (stereo unspecified)
EC50 [1]: 955 nM | Efficacy [2]: 165%

CN(C)CCC1(c2ccc(Br)cc2)Cc2ccccc2C(=O)O1 (stereo unspecified)
EC50 [1]: 933 nM | Efficacy [2]: 127%

CN(C)CCC1(c2cccc(-c3ccccc3)c2)Cc2ccccc2C(=O)O1 (stereo unspecified)
EC50 [1]: 1410 nM | Efficacy [2]: 50%

C=CCN(CC=C)c1ccc2c(c1)CC(CCN(C)C)(c1ccc(Cl)cc1)OC2=O (stereo unspecified)
EC50 [1]: 724 nM | Efficacy [2]: 132%

CN(C)CCC1(c2ccc(Cl)c(Cl)c2)Cc2ccccc2C(=O)O1 (stereo unspecified)
EC50 [1]: 676 nM | Efficacy [2]: 172%

C=CCN(CC=C)c1cccc(C2(CCN(C)C)Cc3ccccc3C(=O)O2)c1 (stereo unspecified)
EC50 [1]: 2400 nM | Efficacy [2]: 55%

CN(C)CCC1(c2ccc(Cl)cc2)Cc2ccc3ccccc3c2C(=O)O1 (stereo unspecified)
EC50 [1]: 1150 nM | Efficacy [2]: 124%

CN(C)CCC1(c2ccc(Cl)cc2)Cc2ccccc2CO1 (stereo unspecified)
EC50 [1]: 501 nM | Efficacy [2]: 110%

CN(C)CCC1(c2ccc(Oc3ccccc3)cc2)Cc2ccccc2C(=O)O1 (stereo unspecified)
EC50 [1]: 1150 nM | Efficacy [2]: 54%

COc1ccc2c(c1C)CC(CCN(C)C)(c1ccc(Cl)cc1)OC2=O (stereo unspecified)
EC50 [1]: 1740 nM | Efficacy [2]: 118%

CC(C)N1C(=O)c2ccccc2CC1(CCN(C)C)c1ccc(Cl)cc1 (stereo unspecified)
EC50 [1]: 2240 nM | Efficacy [2]: 145%

C[N+](C)(C)CCC1(c2ccc(Cl)cc2)Cc2ccccc2C(=O)O1 (stereo unspecified)
EC50 [1]: 3800 nM | Efficacy [2]: 118%

Cc1cc2c(cc1C)C(=O)OC(CCN(C)C)(c1ccc(Cl)c(Cl)c1)C2 (stereo unspecified)
EC50 [1]: 51.3 nM | Efficacy [2]: 98% | Activity [4]: inactive | Activity [5]: 31%

CN(C)CCC1(c2ccc(Cl)cc2)Cc2cc(-c3ccccc3)ccc2C(=O)O1 (stereo unspecified)
pEC50 [3]: inactive | Efficacy [2]: inactive

COc1cc(OC)cc(C2(CCN(C)C)Cc3cc(C)c(C)cc3C(=O)O2)c1 (stereo unspecified)
EC50 [1]: 5250 nM | Efficacy [2]: 156%

C=CCN(CC=C)c1ccc(C2(CCN(C)C)Cc3ccccc3C(=O)O2)cc1 (stereo unspecified)
pEC50 [3]: inactive | Efficacy [2]: inactive

CN(C)CCC1(c2ccc(C#Cc3ccccc3)cc2)Cc2ccccc2C(=O)O1 (stereo unspecified)
pEC50 [3]: inactive | Efficacy [2]: inactive

CNCCC1(c2ccc(Cl)cc2)Cc2ccccc2C(=O)O1 (stereo unspecified)
EC50 [1]: 1950 nM | Efficacy [2]: 46%

CN(C)CCC1(c2ccc(Cl)cc2)Cc2ccccc2C(=O)N1C (stereo unspecified)
EC50 [1]: 2290 nM | Efficacy [2]: 152%

C=CCN(C)CCC1(c2ccc(Cl)cc2)Cc2ccccc2C(=O)O1 (stereo unspecified)
EC50 [1]: 4170 nM | Efficacy [2]: 77%
